Laboratory results as given in ChEMBL document CHEMBL3352487, “Synthesis, antibacterial activity, and biological evaluation of formyl hydroxyamino derivatives as novel potent peptide deformylase inhibitors against drug-resistant bacteria” (Eur J Med Chem, 2014).
In brackets after ≈: the same amount, converted by molar mass.

Legend:
Staphylococcus aureus = test: Antimicrobial activity against Staphylococcus aureus isolate RN1024 after 24 hrs by broth microdilution method; format: functional; conditions: isolate RN1024, 24 h
How it was run: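 Broth microdilution following NCCLS M7-A4, using ATCC strains and clinical isolates from a provincial hospital.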

Mus musculus [1] = test: Acute toxicity in KM mouse assessed as spleen abnormality at 250 mg/kg, iv measured for 14 days by necropsy; format: organism-based; set-up: dose 250 mg/kg, route intravenous; conditions: in vivo, 336 h
How it was run: (§1)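 Outbred KM mice (SPF, 20–25 g; nine male, ten female) given a single tail-vein injection of 100 or 250 mg/kg in PBS pH 6.5 with 20% DMSO over about 60 s. Behaviour, weight, coat colour, anal temperature, food and water intake, and urine and stool weight followed for 14 days. On day 14, gross necropsy of skin, lungs, heart, liver, kidneys and spleen.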

Mus musculus [2] = test: Acute toxicity in KM mouse assessed as skin abnormality at 250 mg/kg, iv measured for 14 days by necropsy; format: organism-based; set-up: dose 250 mg/kg, route intravenous; conditions: in vivo, 336 h; how it was run: as §1
Mus musculus [3] = test: Acute toxicity in KM mouse assessed as abnormal behaviour at 100 mg/kg, iv measured for 14 days; format: organism-based; set-up: dose 100 mg/kg, route intravenous; conditions: in vivo, 336 h; how it was run: as §1

## CCCC[C@H](CN(O)C=O)C(=O)N1CC=C[C@H]1C(=O)Nc1ccc(F)c[n+]1[O-]
Staphylococcus aureus
  MIC: 0.5 µg/mL (≈ 1.27 µM)
Mus musculus [1]
  Activity: Non-toxic
Mus musculus [2]
  Activity: Non-toxic
Mus musculus [3]
  Activity: Non-toxic
